Measured values from different studies.
Lines come from different studies, so protocols differ.
TEK: Angiopoietin-1 receptor (TEK, Homo sapiens, UniProt Q02763)
TEK Y897S: Angiopoietin-1 receptor (TEK, Homo sapiens, UniProt Q02763, Y897S)
TEK R849W: Angiopoietin-1 receptor (TEK, Homo sapiens, UniProt Q02763, R849W)

Cc1ccc(NC(=O)c2ccc(CN3CCN(C)CC3)cc2)cc1Nc1nc(-c2cccnc2)cs1 — remaining signal (TEK; cell-free assay; 0.5 µM): 97.2%
CNCc1ccc(-c2cc(-c3nc(-c4ccc(S(=O)(=O)C(C)C)cc4)cnc3N)on2)cc1 — inhibition (TEK; enzyme activity; inhibitor; 0.4 µM): 0%
Cc1cc(NC(=O)c2cccc3cc(-c4cccc5[nH]nc(N)c45)ccc23)ccc1F — activity vs control (TEK Y897S; enzyme activity; inhibitor; 0.1 µM): 103%
CCCOc1ccc(OC)c(F)c1C(=O)c1ccc(C(=O)N[C@@H]2CNC[C@H]2NC(=O)c2ccc3[nH]ncc3c2)cc1 — remaining activity (TEK R849W; enzyme activity; inhibitor; 10 µM): 46%
CC(=O)N1CCC(c2ccc(C(=O)NC3=NCCN3)cc2C(F)(F)F)CC1 — remaining binding (TEK; cell-free assay; competition with immobilised ligand; 1 µM): 100%
O=C(Nc1cnn(-c2csc(C(=O)NC3COC3)c2)c1)Nc1c(F)cccc1Cl — remaining activity (TEK; enzyme activity; inhibitor; 5 µM): 105%
O=C(Nc1cnc(Oc2ccc(F)cc2)nc1)N1CCc2ncccc2[C@@H]1c1ccc(F)cc1 — remaining binding (TEK; cell-free assay; competition with immobilised ligand; 1 µM): 93%
O=C1Nc2ccc(Cl)cc2C1=Cc1cc(Cl)c(O)c(Cl)c1 — remaining signal (TEK; cell-free assay; 0.5 µM): 93%
CCOC(=O)c1cc2cc(-c3cc(C(=O)NCc4ccc(C(=O)O)cc4)nn3C)ccc2[nH]1 — remaining binding (TEK; cell-free assay; competition with immobilised ligand; 0.1 µM): 83%
CS(=O)(=O)Nc1cccc(-c2csc(NC(=O)CSc3nc4nccnc4c(=O)n3CCc3ccccc3)n2)c1 — inhibition (TEK; enzyme activity; inhibitor; 10 µM): 3%
COc1cc(Cl)c(C(=O)N[C@@H](CN[C@H]2CC[C@@H](N)CC2)Cc2ccc(C#N)cc2)cc1-c1ccc(CN[C@H](C)c2ccc(C)cc2)o1 — remaining activity (TEK; enzyme activity; inhibitor; 1 µM): 79%
O=C(Nc1cnn(-c2csc(C(=O)NC3COC3)c2)c1)Nc1ccccc1Cl — remaining activity (TEK; enzyme activity; inhibitor; 5 µM): 100%
COc1cc2ncnc(Nc3ccc(Oc4ccccc4)c(C)c3C)c2cc1OC — inhibition (TEK; enzyme activity; inhibitor; 1 µM): 6%
Cc1[nH]c(/C=C2\C(=O)Nc3ccc(F)cc32)c(C)c1C(=O)N[C@H]1CCN(C(=O)N(C)C)C1 — remaining activity (TEK; enzyme activity; inhibitor; 0.1 µM): 94%
CNC(=O)c1cc2c(Oc3ccc(NC(=O)C4(C(=O)Nc5ccc(F)cc5)CC4)cc3)ccnc2cc1OC — inhibition (TEK Y897S; enzyme activity; inhibitor; radiometric; 1 µM): 96%
Cc1ccc(NC(=O)c2ccc(C)c(C(F)(F)F)c2)cc1C#Cc1nn(C2CCC(O)CC2)c2ncnc(N)c12 (stereo not shown) — remaining signal (TEK R849W; cell-free assay; 10 µM): 0%
CC(C)(O)[C@H]1CC[C@H](Nc2ccc3ncc(-c4cccc(C(F)(F)F)c4)n3n2)CC1 — remaining activity (TEK; enzyme activity; inhibitor; 1 µM): 89%
COc1cc(Nc2cnc(C#N)c(O[C@H](C)CN(C)C)n2)ncc1-c1cnn(C)c1 — remaining activity (TEK; enzyme activity; inhibitor; radiometric; 10 µM): 90%
Cc1c[nH]c2nccc(Oc3c(F)cc(Nc4cc(Cl)nc(N)n4)cc3F)c12 — remaining binding (TEK; cell-free assay; competition with immobilised ligand; 0.1 µM): 95%
COc1cc(/C=C/C(=O)CC(=O)/C=C/c2ccc(O)c(OC)c2)ccc1O — activity vs control (TEK; enzyme activity; inhibitor; 1 µM): 112%
CC(C)(C)c1nc2c(s1)c1nc(N)ncc1c1ccc(NS(=O)(=O)c3c(F)cccc3F)c(F)c12 — remaining activity (TEK; enzyme activity; inhibitor; radiometric; 1 µM): 79%
CCN(CC)c1ccc(C2=NNC(=O)CC2C)cc1[N+](=O)[O-] (stereo not shown) — remaining activity (TEK; enzyme activity; inhibitor; 10 µM): 24%
CCc1ccccc1C(=O)Nc1n[nH]c2c(C)c(F)c(C3C(C#N)=C(C)N(C)C(C)=C3C#N)cc12 — remaining binding (TEK; cell-free assay; competition with immobilised ligand; 1 µM): 91%
CNC(=O)c1cc(Oc2ccc(NC(=O)Nc3ccc(Cl)c(C(F)(F)F)c3)cc2)ccn1 — remaining signal (TEK; cell-free assay; 0.5 µM): 104%
CNCc1ccccc1-c1csc([C@@H](C)Nc2nc(C)nc3cc(OC)c(OC)cc23)c1 — remaining binding (TEK; cell-free assay; competition with immobilised ligand; 1 µM): 87%
Nc1ncnc2occ(-c3ccc(NC(=O)Nc4cc(C(F)(F)F)ccc4F)cc3)c12 — remaining signal (TEK; cell-free assay; 20 µM): 0%
COc1cc2nccc(Oc3ccc(NC(=O)c4c5n(n(-c6ccc(F)cc6)c4=O)CCCC5)cc3)c2cc1OC — inhibition (TEK; enzyme activity; inhibitor; 0.1 µM): 26%
CCOCCn1cc(C(=O)Nc2ccc(-n3nc(-c4cccnc4)cc3C(F)(F)F)cn2)ccc1=O — remaining binding (TEK; cell-free assay; competition with immobilised ligand; 1 µM): 87%
Cc1cnc(NC2CCOCC2)nc1-n1cnc(C(=O)NC(CN)c2cc(F)cc(Cl)c2)c1 (stereo not shown) — remaining activity (TEK; enzyme activity; inhibitor; radiometric; 1 µM): 105%
C[C@H](c1ccc(F)cc1)N(Cc1cccc(C(=O)O)c1)C(=O)c1cnc2ccccc2c1 — remaining binding (TEK; cell-free assay; competition with immobilised ligand; 1 µM): 98%
CCN(CC)CCNC(=O)c1c(C)[nH]c(/C=C2\C(=O)Nc3ccc(F)cc32)c1C — inhibition (TEK; enzyme activity; inhibitor; 0.3 µM): -2%
